According to publication PMC9434060 (Heliyon, 2022):

Experiments:
XCGL-1 [1] = experiment: Inhibition of XCGL-1 hemagglutination; assay type: cell-based, Xenopus laevis; settings: pig red blood cells; for inhibition of agglutination: 50 nM XCGL-1, millimolar concentrations; for inhibition of hemagglutination by carbohydrates: 25 nM XCGL-1
Summary of the method: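 Citrated fresh pig red cells, washed in 20 mM HEPES pH 7.5, 150 mM NaCl, 10 mM CaCl2, used as a 2.5% suspension in a Terasaki plate. Two set-ups: carbohydrates at various concentrations with 25 nM lectin; EDTA or galactose at millimolar concentrations with 50 nM lectin. Plates photographed after 1 h.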

XCGL-1 [2] = experiment: Competitive elution of XCGL-1 from lactose resin; set-up: species or system Xenopus laevis; settings: carbohydrate 6.5 mM in binding buffer, western blot
Summary of the method: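 Lactose-agarose resin (250 μL) settled in a spin column and washed three times with binding buffer (20 mM HEPES pH 7.5, 150 mM NaCl, 10 mM CaCl2). Protein (250 μL, 0.1 μM) bound for 5 min, then washed three times. Elution with each carbohydrate at 6.5 mM in binding buffer; eluates analysed by western blot.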

His6 XCGL-1 = His6 XCGL-1 (Xenopus laevis, UniProt Q91719); experiment: Inhibition of His6 XCGL-1 hemagglutination by carbohydrates; assay type: cell-based; settings: pig red blood cells, 25 nM XCGL-1
Summary of the method: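 Fresh pig blood collected into sodium citrate tubes. Red cells washed in 20 mM HEPES pH 7.5, 150 mM NaCl, 10 mM CaCl2 and used as a 2.5% suspension. Incubated with 25 nM lectin plus carbohydrate at various concentrations in a Terasaki plate. Agglutination photographed after 1 h. MIC is the minimum carbohydrate concentration inhibiting agglutination.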

Refolded XCGL-1 CRD = experiment: Inhibition of refolded XCGL-1 CRD hemagglutination by carbohydrates; assay type: cell-based, Xenopus laevis; settings: pig red blood cells; for inhibition of hemagglutination at 25 mM: 25 nM XCGL-1, carbohydrate 25 mM; for concentration at which inhibition of hemagglutination was observed: 25 nM XCGL-1
His6 XCGL-1 CRD = experiment: Inhibition of His6 XCGL-1 CRD hemagglutination by carbohydrates; assay type: cell-based, Xenopus laevis; settings: pig red blood cells, 25 nM XCGL-1

Chain of His6 XCGL-1 (Q91719 18-313): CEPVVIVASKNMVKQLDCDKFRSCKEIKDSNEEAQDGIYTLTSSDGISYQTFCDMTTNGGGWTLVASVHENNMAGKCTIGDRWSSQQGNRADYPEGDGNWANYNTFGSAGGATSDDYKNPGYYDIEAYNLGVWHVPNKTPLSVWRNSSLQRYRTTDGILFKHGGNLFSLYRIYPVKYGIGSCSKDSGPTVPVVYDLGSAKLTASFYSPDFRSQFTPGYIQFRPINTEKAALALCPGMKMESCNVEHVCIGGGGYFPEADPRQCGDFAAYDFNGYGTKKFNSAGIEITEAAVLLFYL

Compound | inhibition of hemagglutination by carbohydrates (XCGL-1 [1]) | competitive elution of XCGL-1 bound to lactose resin (XCGL-1 [2]) | minimum inhibitory concentration (MIC) of hemagglutination (His6 XCGL-1) [mM] | minimum inhibitory concentration (MIC) of hemagglutination (His6 XCGL-1 CRD) [mM] | further results
O=C(O)CN(CCN(CC(=O)O)CC(=O)O)CC(=O)O [EDTA] |  |  |  |  | inhibition of agglutination (XCGL-1 [1]): inhibited
CC(=O)N[C@H]1C(O)O[C@H](CO)[C@H](O)[C@@H]1O (stereo partly drawn) [N-acetylgalactosamine, N-acetyl-D-galactosamine] | could not inhibit hemagglutination |  |  |  | 
CC(=O)N[C@@H]1[C@@H](O)[C@H](O)[C@@H](CO)O[C@H]1O [N-acetylglucosamine, N-acetyl-D-glucosamine] | could not inhibit hemagglutination |  |  |  | 
C[C@H](O)[C@@H](O)[C@@H](O)[C@H](O)C=O [fucose, L-fucose] | could not inhibit hemagglutination |  |  |  | 
O=C[C@H](O)[C@@H](O)[C@@H](O)[C@H](O)CO [galactose, D-galactose] |  | able to elute XCGL-1 competitively | 15 | 10 | inhibition of agglutination (XCGL-1 [1]): inhibited; inhibition of hemagglutination at 25 mM (Refolded XCGL-1 CRD): not efficient at inhibiting hemagglutination
OC[C@H]1OC(O)[C@H](O)[C@@H](O)[C@@H]1O (some centres unmarked) [glucose] | could not inhibit hemagglutination |  |  |  | 
OC[C@H]1O[C@@H](O[C@H]2[C@H](O)[C@@H](O)[C@H](O)O[C@@H]2CO)[C@H](O)[C@@H](O)[C@H]1O [lactose, β-D-Gal-(1→4)-D-Glc] |  | able to elute XCGL-1 competitively | 15 | 10 | concentration at which inhibition of hemagglutination was observed (Refolded XCGL-1 CRD): > 20 mM
OC[C@H]1OC(O)[C@@H](O)[C@@H](O)[C@@H]1O (stereo partly drawn) [mannose, D-mannose] | could not inhibit hemagglutination |  |  |  | 
OC[C@H]1O[C@H](OCC2O[C@@H](O)[C@H](O)[C@@H](O)[C@@H]2O)[C@H](O)[C@@H](O)[C@H]1O (stereo partly drawn) [melibiose, α-D-Gal-(1→6)-D-Glc] |  | able to elute XCGL-1 competitively | 15 | 10 | concentration at which inhibition of hemagglutination was observed (Refolded XCGL-1 CRD): > 20 mM
CC(=O)N[C@H]1C(O)O[C@H](CO)[C@H](O)[C@@H]1O[C@H]1O[C@H](CO)[C@H](O)[C@H](O)[C@H]1O (stereo partly drawn) [α-D-Gal-(1→3)-D-GalNAc] |  | able to elute XCGL-1 competitively | 5 | 2.5 | inhibition of hemagglutination at 25 mM (Refolded XCGL-1 CRD): no inhibition
